Measured values: ChEMBL document CHEMBL2311356, “The effect of 17-N substituents on the activity of the opioid κ receptor in nalfurafine derivatives” (Bioorg Med Chem Lett, 2013)

Legend:
Mu-type opioid receptor = Mu-type opioid receptor (Mus musculus, UniProt P42866); assay: Displacement of [3H]DAMGO from mu opioid receptor in mouse whole brain membranes without cerebellum after 1 hr by liquid scintillation counting analysis; type: cell membranes, Membrane
In short: (§1)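 Radioligand displacement from membranes used [³H]DAMGO for μ and [³H]DPDPE for δ, both on mouse whole brain without cerebellum. For κ it used [³H]U-69,593 on guinea pig cerebellum. Values are means of three samples.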

[1] = Selectivity ratio of Ki for mu opioid receptor in mouse whole brain membranes without cerebellum to Ki for kappa opioid receptor in guinea pig cerebellum; type: cell membranes
[2] = target: Delta-type opioid receptor (Mus musculus, UniProt P32300); assay: Displacement of [3H]DPDPE from delta opioid receptor in mouse whole brain membranes without cerebellum after 1 hr by liquid scintillation counting analysis; type: cell membranes, Membrane; in short: as §1
[3] = Selectivity ratio of Ki for delta opioid receptor in mouse whole brain membranes without cerebellum to Ki for kappa opioid receptor in guinea pig cerebellum; type: cell membranes
[4] = target: T1, Kappa-type opioid receptor (Homo sapiens, UniProt P41145); assay: Agonist activity at human recombinant kappa opioid receptor expressed in CHO cells after 2 hrs by [35S]-GTPgammaS binding assay; type: functional, cell-based
In short: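 CHO cell membranes carrying the recombinant human κ receptor were incubated with [³⁵S]GTPγS, GDP and the test agent. Values are means of four samples.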

[5] = target: Kappa-type opioid receptor (Cavia porcellus, UniProt P41144); assay: Displacement of [3H]U69593 from kappa opioid receptor in guinea pig cerebellum after 1 hr by liquid scintillation counting analysis; in short: as §1
[6] = target: T1, Kappa-type opioid receptor; assay: Agonist activity at human recombinant kappa opioid receptor expressed in CHO cells after 2 hrs by [35S]-GTPgammaS binding assay relative to control; type: functional, cell-based
In short: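 CHO cell membranes carrying the recombinant human κ receptor were incubated with [³⁵S]GTPγS, GDP and the test agent. U-69,593 served as the reference κ agonist. Values are means of four samples.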

Chain of Mu-type opioid receptor (P42866 whole entry): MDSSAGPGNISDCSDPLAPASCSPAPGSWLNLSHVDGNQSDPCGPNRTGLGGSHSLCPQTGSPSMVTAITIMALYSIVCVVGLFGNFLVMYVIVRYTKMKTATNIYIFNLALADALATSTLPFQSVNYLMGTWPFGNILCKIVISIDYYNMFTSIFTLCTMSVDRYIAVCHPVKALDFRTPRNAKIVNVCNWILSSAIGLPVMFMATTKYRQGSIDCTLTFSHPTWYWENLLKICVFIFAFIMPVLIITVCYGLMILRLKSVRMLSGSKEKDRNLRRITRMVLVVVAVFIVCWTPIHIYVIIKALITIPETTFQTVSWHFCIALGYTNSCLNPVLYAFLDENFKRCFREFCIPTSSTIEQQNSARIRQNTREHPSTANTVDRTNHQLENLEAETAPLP
T1 sequence (P41145 whole entry): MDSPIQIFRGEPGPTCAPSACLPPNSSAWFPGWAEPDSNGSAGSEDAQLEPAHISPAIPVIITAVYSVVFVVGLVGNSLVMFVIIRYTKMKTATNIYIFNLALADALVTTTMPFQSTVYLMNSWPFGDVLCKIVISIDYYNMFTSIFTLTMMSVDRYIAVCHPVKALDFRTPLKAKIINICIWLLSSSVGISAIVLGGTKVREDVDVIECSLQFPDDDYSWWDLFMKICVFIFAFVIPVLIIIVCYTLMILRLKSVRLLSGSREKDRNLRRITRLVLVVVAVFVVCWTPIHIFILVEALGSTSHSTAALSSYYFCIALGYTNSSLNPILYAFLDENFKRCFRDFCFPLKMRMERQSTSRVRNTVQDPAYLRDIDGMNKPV
Chain of Kappa-type opioid receptor (Cavia porcellus, UniProt P41144) (P41144 whole entry): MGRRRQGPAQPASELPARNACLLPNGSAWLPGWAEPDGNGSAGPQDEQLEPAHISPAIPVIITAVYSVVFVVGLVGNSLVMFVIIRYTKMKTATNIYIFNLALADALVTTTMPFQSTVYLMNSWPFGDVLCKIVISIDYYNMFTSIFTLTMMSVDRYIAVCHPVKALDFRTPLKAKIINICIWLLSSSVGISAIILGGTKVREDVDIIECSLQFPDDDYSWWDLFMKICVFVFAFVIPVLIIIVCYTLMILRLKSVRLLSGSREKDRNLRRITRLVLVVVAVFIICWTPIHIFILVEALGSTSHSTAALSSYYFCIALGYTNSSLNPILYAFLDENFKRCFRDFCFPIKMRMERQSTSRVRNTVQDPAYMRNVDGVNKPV
Chain of Delta-type opioid receptor (P32300 whole entry): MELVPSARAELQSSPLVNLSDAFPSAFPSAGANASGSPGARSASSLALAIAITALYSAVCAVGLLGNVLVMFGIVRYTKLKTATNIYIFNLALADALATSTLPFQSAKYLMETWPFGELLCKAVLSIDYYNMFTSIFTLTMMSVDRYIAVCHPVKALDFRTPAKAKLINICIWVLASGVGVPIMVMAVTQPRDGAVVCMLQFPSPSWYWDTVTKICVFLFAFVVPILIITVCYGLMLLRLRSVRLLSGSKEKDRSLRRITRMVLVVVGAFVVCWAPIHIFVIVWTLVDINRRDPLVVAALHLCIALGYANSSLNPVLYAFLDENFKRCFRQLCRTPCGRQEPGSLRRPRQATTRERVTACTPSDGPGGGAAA

| Structure (SMILES) | Ki (Mu-type opioid receptor) [nM] | Ratio Ki [1] | Ki [2] [nM] | Ratio Ki [3] | EC50 [4] [nM] | Ki [5] [nM] | Emax [6] [%] |
| --- | --- | --- | --- | --- | --- | --- | --- |
| CN(CCC[C@]1(O)[C@H]2CCN(C)[C@@H]1Cc1ccc(O)c(O)c12)C(=O)/C=C/c1ccoc1 | 2.77 | 3.77 | 35.7 | 48.6 | 11.3 | 0.735 | 90.4 |
| CN(CCC[C@]1(O)[C@H]2CCN(CC(F)F)[C@@H]1Cc1ccc(O)c(O)c12)C(=O)/C=C/c1ccoc1 | > 1000 | – | > 1000 | – | 22.4 | 2.19 | 101 |
| CN(CCC[C@]1(O)[C@H]2CCN(CC(F)(F)F)[C@@H]1Cc1ccc(O)c(O)c12)C(=O)/C=C/c1ccoc1 | > 1000 | – | > 1000 | – | 32.2 | 4.58 | 89 |
| CCCN1CC[C@H]2c3c(ccc(O)c3O)C[C@@H]1[C@]2(O)CCCN(C)C(=O)/C=C/c1ccoc1 | 19.2 | 58.4 | 176 | 537 | 2.72 | 0.328 | 86.5 |
| CC(C)CN1CC[C@H]2c3c(ccc(O)c3O)C[C@@H]1[C@]2(O)CCCN(C)C(=O)/C=C/c1ccoc1 | 46.2 | 78.4 | 514 | 872 | 8.07 | 0.59 | 99.5 |
| CN(CCC[C@]1(O)[C@H]2CCN(CCF)[C@@H]1Cc1ccc(O)c(O)c12)C(=O)/C=C/c1ccoc1 | 8.39 | 16.6 | > 1000 | – | 2.23 | 0.507 | 95.2 |
| CCN1CC[C@H]2c3c(ccc(O)c3O)C[C@@H]1[C@]2(O)CCCN(C)C(=O)/C=C/c1ccoc1 | 11 | 17.6 | 512 | 818 | 3.79 | 0.625 | 97.4 |
| CN(C(=O)/C=C/c1ccoc1)[C@@H]1CC[C@@]2(O)[C@H]3Cc4ccc(O)c5c4[C@@]2(CCN3CC2CC2)[C@H]1O5 | – | – | – | – | – | – | 98.1 |
